How the values were obtained:
[1] = target: T1, Vasopressin V2 receptor (Rattus norvegicus, UniProt Q00788); test: Displacement of [3H]-AVP from its AVP-V2 receptor binding site in rat kidney
Summary of the method: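 Radioligand competition with [3H]AVP on plasma membrane preparations, rat liver for V1a and rat kidney for V2. Assays run in duplicate. Reported intraassay variation is under 3% and interassay variation under 20%.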

[2] = target: T2, Vasopressin V1a receptor (Rattus norvegicus, UniProt P30560); test: Displacement of [3H]AVP from AVP-V1a receptor binding site in rat liver
T2 sequence (P30560 whole entry): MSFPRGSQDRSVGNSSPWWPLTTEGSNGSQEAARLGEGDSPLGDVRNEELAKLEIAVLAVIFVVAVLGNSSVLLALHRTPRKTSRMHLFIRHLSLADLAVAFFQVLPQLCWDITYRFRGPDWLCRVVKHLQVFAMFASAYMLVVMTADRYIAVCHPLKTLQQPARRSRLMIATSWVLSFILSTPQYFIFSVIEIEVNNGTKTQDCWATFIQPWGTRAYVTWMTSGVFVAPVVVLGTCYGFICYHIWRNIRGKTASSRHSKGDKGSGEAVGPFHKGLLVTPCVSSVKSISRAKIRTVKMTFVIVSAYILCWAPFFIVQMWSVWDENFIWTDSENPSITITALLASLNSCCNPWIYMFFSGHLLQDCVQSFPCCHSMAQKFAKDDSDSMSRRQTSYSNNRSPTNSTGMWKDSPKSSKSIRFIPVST
Summary of the method: (§1)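 Radioligand competition with [3H]AVP on plasma membrane preparations, rat liver for V1a and rat kidney for V2. […] Assays run in duplicate. Reported intraassay variation is under 3% and interassay variation under 20%.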

[3] = system: Rattus norvegicus; test: UV values mean 2-h urine volume (mL) when the compound was administered orally at a dose of 10 mg/kg; format: functional; conditions: route oral
Summary of the method: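 Conscious rats dosed orally at 10 mg/kg, with urine voided spontaneously. The value is urine volume (mL) collected over the first 2 h, given as mean ± SEM of 4 rats and set against control rats (n = 4).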

[4] = system: Rattus norvegicus; test: Dose(mg/kg) required for a 3-fold increase in the 2-h urine volume over the control rats.; format: functional
Summary of the method: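 Hydrated conscious rats, compound given orally at three or four doses. Spontaneously voided urine collected every 2 h over 8 h. ED3 (mg/kg) read from the dose–response curve as the dose giving a 3-fold rise in 2-h urine volume over control rats. ">" means no 3-fold rise at the highest dose tested.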

[5] = target: T2, Vasopressin V1a receptor; test: Compound was tested for its ability to displace [3H]AVP from its specific binding sites in Rat liver (AVP-V1a receptor).; summary of the method: as §1
[6] = target: T1, Vasopressin V2 receptor; test: Compound was tested for its ability to displace [3H]AVP from its specific binding sites in rat Kidney (AVP-V2 receptor).; summary of the method: as §1

T1 sequence (Q00788 whole entry): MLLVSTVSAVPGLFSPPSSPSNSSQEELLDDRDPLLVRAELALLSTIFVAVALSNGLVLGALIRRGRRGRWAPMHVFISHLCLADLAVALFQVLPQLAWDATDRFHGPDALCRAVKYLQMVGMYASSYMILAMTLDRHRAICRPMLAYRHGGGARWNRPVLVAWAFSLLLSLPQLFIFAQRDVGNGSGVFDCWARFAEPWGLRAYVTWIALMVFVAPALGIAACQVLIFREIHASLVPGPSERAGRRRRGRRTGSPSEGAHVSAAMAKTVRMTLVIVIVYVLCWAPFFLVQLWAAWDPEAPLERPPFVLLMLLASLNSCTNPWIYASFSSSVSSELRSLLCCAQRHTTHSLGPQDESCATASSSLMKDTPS

| SMILES | IC50 [1] [µM] | IC50 [2] [µM] | Activity [3] [mL] | ED3 [4] [mg/kg] | IC50 [5] [µM] | IC50 [6] [µM] |
| --- | --- | --- | --- | --- | --- | --- |
| O=C(Nc1ccc(C(=O)N2CCCc3ccccc32)cc1)c1ccc(Cl)cc1Cl | 0.25 | > 100 | – | – | – | – |
| O=C(Nc1cccc(C(=O)N2CCCc3ccccc32)c1)c1ccccc1 | 40 | > 100 | – | – | – | – |
| O=C(Nc1ccc(C(=O)N2CCCc3ccccc32)cc1)c1ccc([N+](=O)[O-])cc1 | 6.5 | > 100 | – | – | – | – |
| O=C(Nc1ccc(C(=O)N2CCCc3ccccc32)cc1)c1ccc(Cl)cc1 | 1.9 | 5.1 | – | – | – | – |
| O=C(Nc1ccc(C(=O)N2CCCCc3ccccc32)cc1)c1ccccc1Cl | 0.029 | 0.045 | – | – | – | – |
| O=C(Nc1ccc(C(=O)N2CCCc3ccccc32)cc1)c1cccnc1 | 7.6 | 11 | – | – | – | – |
| O=C(Cc1ccccc1)Nc1ccc(C(=O)N2CCCc3ccccc32)cc1 | 1 | 3.2 | – | – | – | – |
| O=C(Nc1ccc(C(=O)N2CCCc3ccccc32)cc1)c1ccccc1 | – | 1.6 | – | – | – | – |
| CCCN(C)C1CCCN(C(=O)c2ccc(NC(=O)c3ccccc3C)cc2)c2ccccc21 (stereo not given) | 0.022 | 1.2 | 8.3 | 4.9 | – | – |
| CN(C)C1CCCN(C(=O)c2ccc(NC(=O)c3cc(Cl)cc(Cl)c3)cc2)c2ccccc21 (stereo not given) | 0.02 | 2.6 | – | – | – | – |
| Cc1ccccc1C(=O)Nc1ccc(C(=O)N2CCCOc3ccccc32)cc1 | 0.11 | 1.2 | – | – | – | – |
| Cc1ccccc1C(=O)Nc1ccc(C(=O)N2CCN(C)Cc3ccccc32)cc1 | 0.17 | 1.8 | – | – | – | – |
| Cc1ccccc1C(=O)Nc1ccc(C(=O)N2CCCC(N(C)CC(N)=O)c3ccccc32)cc1 (stereo not given) | – | – | 6.2 | 6.4 | – | – |
| Cc1ccccc1C(=O)Nc1ccc(C(=O)N2CCCC(N)c3ccccc32)cc1 (stereo not given) | 0.032 | 0.39 | – | – | – | – |
| Cc1ccccc1C(=O)N(C)c1ccc(C(=O)N2CCCC(N(C)C)c3ccccc32)cc1 (stereo not given) | 1 | 19 | – | – | – | – |
| CC(=O)O/N=C1\CCCN(C(=O)c2ccc(NC(=O)c3ccccc3C)cc2)c2ccccc21 | – | – | – | > 30 | 2.3 | 0.058 |
| O=C(Nc1ccc(C(=O)N2CCCc3ccccc32)cc1)c1cccc(Cl)c1 | – | 6.4 | – | – | – | – |
| Cc1ccccc1C(=O)Nc1ccc(C(=O)N2CCOCc3ccccc32)cc1 | 0.3 | 0.63 | – | – | – | – |
| Cc1ccccc1C(=O)Nc1ccc(C(=O)N2CCCC(N(C)CC#N)c3ccccc32)cc1 (stereo not given) | 0.025 | 3.2 | – | >30 | – | – |
| COc1ccc(C(=O)Nc2ccc(C(=O)N3CCCc4ccccc43)cc2)cc1 | 1.8 | 2.2 | – | – | – | – |
| Cc1cccc(C(=O)Nc2ccc(C(=O)N3CCCc4ccccc43)cc2)c1 | 0.68 | 3.1 | – | – | – | – |

| SMILES | IC50 [1] [µM] | IC50 [2] [µM] | Activity [3] [mL] | ED3 [4] [mg/kg] | IC50 [5] [µM] | IC50 [6] [µM] |
| --- | --- | --- | --- | --- | --- | --- |
| O=C(Nc1ccc(C(=O)N2CCCCc3ccccc32)cc1)Oc1ccccc1 | – | – | – | – | 7.8 | 0.79 |
| COc1ccccc1C(=O)Nc1ccc(C(=O)N2CCCc3ccccc32)cc1 | 2.1 | 1.91 | – | – | – | – |
| Cc1cccc(C(=O)Nc2ccc(C(=O)N3CCCC(N(C)C)c4ccccc43)cc2)c1 (stereo not given) | 0.014 | 2.4 | – | >30 | – | – |
| CCCNC1CCCN(C(=O)c2ccc(NC(=O)c3ccccc3C)cc2)c2ccccc21 (stereo not given) | 0.05 | 0.89 | 5.6 | 6.6 | – | – |
| Cc1ccc(C(=O)Nc2ccc(C(=O)N3CCCc4ccccc43)cc2)cc1 | 1.4 | 10 | – | – | – | – |
| Cc1ccccc1C(=O)Nc1ccc(C(=O)N2CCCc3ccccc32)cc1 | – | 1.4 | – | – | – | – |
| CN(C)C1CCCN(C(=O)c2ccc(NC(=O)c3ccccc3[N+](=O)[O-])cc2)c2ccccc21 (stereo not given) | 0.071 | 2.6 | – | – | – | – |
| O=C(Nc1ccc(C(=O)N2CCCc3ccccc32)cc1)c1ccsc1 | 1.7 | 1.7 | – | – | – | – |
| CC(=O)NC1CCCN(C(=O)c2ccc(NC(=O)c3ccccc3C)cc2)c2ccccc21 (stereo not given) | 0.15 | 3.2 | – | >30 | – | – |
| O=C(Nc1ccc(C(=O)N2CCCc3ccccc32)cc1)c1ccccc1[N+](=O)[O-] | 0.53 | 2.7 | – | – | – | – |
| CCCC(=O)Nc1ccc(C(=O)N2CCCc3ccccc32)cc1 | 7.1 | 4.3 | – | – | – | – |
| Cc1ccccc1C(=O)Nc1ccc(C(=O)N2CCCC(O)c3ccccc32)cc1 (stereo not given) | 0.029 | 0.14 | 3.6 | – | – | – |
| CN(C)C1CCCN(C(=O)c2ccc(NC(=O)c3ccccc3)cc2)c2ccccc21 (stereo not given) | 0.027 | 3 | – | >30 | – | – |
| Cc1ccc(C(=O)Nc2ccc(C(=O)N3CCCc4ccccc43)cc2)cc1C | 1.2 | > 100 | – | – | – | – |
| COc1cccc(C(=O)Nc2ccc(C(=O)N3CCCc4ccccc43)cc2)c1 | – | 2.8 | – | – | – | – |
| CN(C)C1CCCN(C(=O)c2ccc(NC(=O)c3ccccc3N)cc2)c2ccccc21 (stereo not given) | 0.19 | 1.9 | – | – | – | – |
| Cc1ccccc1C(=O)Nc1ccc(C(=O)N2CCN(C)c3ccccc32)cc1 | 0.4 | 5.1 | – | – | – | – |
| Cc1ccccc1C(=O)Nc1ccc(C(=O)N2CCCC(N(C)C)c3ccccc32)cc1 (stereo not given) [MOZAVAPTAN] | – | 1.4 | 12.3 | 3.8 | – | – |
| CCNC1CCCN(C(=O)c2ccc(NC(=O)c3ccccc3C)cc2)c2ccccc21 (stereo not given) | 0.029 | 1.6 | 5.4 | 8 | – | – |
| CNC1CCCN(C(=O)c2ccc(NC(=O)c3ccccc3C)cc2)c2ccccc21 (stereo not given) | 0.024 | 0.72 | 8.3 | 4.6 | – | – |
| CC(=O)Nc1ccc(C(=O)N2CCCc3ccccc32)cc1 | > 100 | 74 | – | – | – | – |

| SMILES | IC50 [1] [µM] | IC50 [2] [µM] | Activity [3] [mL] | ED3 [4] [mg/kg] | IC50 [5] [µM] | IC50 [6] [µM] |
| --- | --- | --- | --- | --- | --- | --- |
| O=C(Nc1ccccc1)Nc1ccc(C(=O)N2CCCCc3ccccc32)cc1 | 0.18 | 0.76 | – | – | – | – |
| O=C(Nc1ccc(C(=O)N2CCCc3ccccc32)cc1)c1cc(Cl)cc(Cl)c1 | 0.082 | 9.4 | – | – | – | – |
| O=C(Nc1ccc(C(=O)N2CCCc3ccccc32)cc1)c1ccccc1Cl | 0.42 | 1.6 | – | – | – | – |
| CN(C)C1CCCN(C(=O)c2ccc(NC(=O)c3ccccc3Cl)cc2)c2ccccc21 (stereo not given) | 0.027 | 3 | 7 | 4.2 | – | – |
| CCOC(=O)CN(C)C1CCCN(C(=O)c2ccc(NC(=O)c3ccccc3C)cc2)c2ccccc21 (stereo not given) | 0.029 | 0.98 | – | >30 | – | – |
| O=C(CCc1ccccc1)Nc1ccc(C(=O)N2CCCc3ccccc32)cc1 | 6.1 | 2.3 | – | – | – | – |
| O=C(Nc1ccccc1C(=O)N1CCCc2ccccc21)c1ccccc1 | 22 | 88 | – | – | – | – |
| O=C(Nc1ccc(C(=O)N2CCCC(N3CCCCC3)c3ccccc32)cc1)c1ccccc1Cl (stereo not given) | 0.14 | 2.8 | – | – | – | – |
| Cc1ccc(C(=O)Nc2ccc(C(=O)N3CCCc4ccccc43)cc2)c(C)c1 | 0.21 | 3.3 | – | – | – | – |
| Cc1ccccc1C(=O)Nc1ccc(C(=O)N2CCOc3ccccc32)cc1 | 4.1 | 7.7 | – | – | – | – |
| CN(C)C1CCCN(C(=O)c2ccc(NC(=O)c3ccc(Cl)cc3Cl)cc2)c2ccccc21 (stereo not given) | 0.013 | 1.3 | – | – | – | – |
| Cc1ccc(C(=O)Nc2ccc(C(=O)N3CCCC(N(C)C)c4ccccc43)cc2)cc1 (stereo not given) | 0.044 | 26 | – | – | – | – |
| O=C(Nc1ccc(C(=O)N2CCCc3ccccc32)cc1)c1cccc([N+](=O)[O-])c1 | 0.76 | 16 | – | – | – | – |
| CNC(=O)NC1CCCN(C(=O)c2ccc(NC(=O)c3ccccc3C)cc2)c2ccccc21 (stereo not given) | 0.096 | 2.8 | – | – | – | – |
| O=C(Nc1ccc(C(=O)N2CCCc3ccccc32)cc1)c1ccco1 | 6.4 | 4 | – | – | – | – |
| COc1ccccc1C(=O)Nc1ccc(C(=O)N2CCCC(N(C)C)c3ccccc32)cc1 (stereo not given) | 0.077 | 1 | – | – | – | – |
| CC(C)C(=O)Nc1ccc(C(=O)N2CCCc3ccccc32)cc1 | 8.1 | 2.4 | – | – | – | – |
| CCOc1ccc(C(=O)Nc2ccc(C(=O)N3CCCc4ccccc43)cc2)cc1 | > 100 | 14 | – | – | – | – |
| CC(=O)Nc1ccccc1C(=O)Nc1ccc(C(=O)N2CCCC(N(C)C)c3ccccc32)cc1 (stereo not given) | 0.64 | 16 | – | – | – | – |
| O=C(c1ccc(NS(=O)(=O)c2ccccc2)cc1)N1CCCCc2ccccc21 | 1.6 | 2.5 | – | – | – | – |
| CCCCOc1ccc(C(=O)Nc2ccc(C(=O)N3CCCc4ccccc43)cc2)cc1 | > 100 | > 100 | – | – | – | – |

From ChEMBL document CHEMBL1129629, “Orally active, nonpeptide vasopressin V2 receptor antagonists: a novel series of 1-[4-(benzoylamino)benzoyl]-2,3,4,5-tetrahydro-1H-benzazepines and related compounds” (J Med Chem, 1996)
